According to paper PMC3558928 (Chemistry & biology, 2013):
One block for each compound: values may come before it.

Assays:
PSNF5 cells [1] = assay: Clonogenic survival, sensitization to aphidicolin, PSNF5; format: cell-based, human; settings: ML216 24 hours before aphidicolin, p<0.01
How it was run: (§1)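 Isogenic SV40-transformed Bloom syndrome fibroblasts (GM08505 background): PSNF5 stably expresses Flag-tagged BLM, PSNG13 carries empty vector. Cells were exposed to test compound for 24 hr, then aphidicolin was added at graded concentrations for a further 24 hr. Cells were washed and grown in drug-free medium for up to 12 days to form colonies. Survival curves come from three independent experiments (mean, SD).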

WRN^short (WRN^500–946) = WRN^short (WRN^500–946) (Homo sapiens, UniProt Q14191); assay: Gel-based DNA unwinding assay, truncated WRN; format: biochemical
Sequence of WRN^short (WRN^500–946) (Q14191 500-946): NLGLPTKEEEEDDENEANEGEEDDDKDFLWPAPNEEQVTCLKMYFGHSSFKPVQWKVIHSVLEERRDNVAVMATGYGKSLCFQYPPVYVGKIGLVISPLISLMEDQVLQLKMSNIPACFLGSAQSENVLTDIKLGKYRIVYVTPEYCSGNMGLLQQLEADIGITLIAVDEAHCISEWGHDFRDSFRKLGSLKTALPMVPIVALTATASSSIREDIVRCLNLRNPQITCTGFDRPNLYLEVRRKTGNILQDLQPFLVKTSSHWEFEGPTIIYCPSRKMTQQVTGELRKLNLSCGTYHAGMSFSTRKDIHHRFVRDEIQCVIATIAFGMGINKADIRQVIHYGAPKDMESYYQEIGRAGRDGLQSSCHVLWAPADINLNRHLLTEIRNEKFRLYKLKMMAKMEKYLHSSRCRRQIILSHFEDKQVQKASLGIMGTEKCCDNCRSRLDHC

BLM [2] = biological target: T1, BLM (Homo sapiens, UniProt P54132); assay: BLM disruption of D-loop, Holliday junction and G-quadruplex substrates; format: biochemical
T1 sequence (P54132 whole entry): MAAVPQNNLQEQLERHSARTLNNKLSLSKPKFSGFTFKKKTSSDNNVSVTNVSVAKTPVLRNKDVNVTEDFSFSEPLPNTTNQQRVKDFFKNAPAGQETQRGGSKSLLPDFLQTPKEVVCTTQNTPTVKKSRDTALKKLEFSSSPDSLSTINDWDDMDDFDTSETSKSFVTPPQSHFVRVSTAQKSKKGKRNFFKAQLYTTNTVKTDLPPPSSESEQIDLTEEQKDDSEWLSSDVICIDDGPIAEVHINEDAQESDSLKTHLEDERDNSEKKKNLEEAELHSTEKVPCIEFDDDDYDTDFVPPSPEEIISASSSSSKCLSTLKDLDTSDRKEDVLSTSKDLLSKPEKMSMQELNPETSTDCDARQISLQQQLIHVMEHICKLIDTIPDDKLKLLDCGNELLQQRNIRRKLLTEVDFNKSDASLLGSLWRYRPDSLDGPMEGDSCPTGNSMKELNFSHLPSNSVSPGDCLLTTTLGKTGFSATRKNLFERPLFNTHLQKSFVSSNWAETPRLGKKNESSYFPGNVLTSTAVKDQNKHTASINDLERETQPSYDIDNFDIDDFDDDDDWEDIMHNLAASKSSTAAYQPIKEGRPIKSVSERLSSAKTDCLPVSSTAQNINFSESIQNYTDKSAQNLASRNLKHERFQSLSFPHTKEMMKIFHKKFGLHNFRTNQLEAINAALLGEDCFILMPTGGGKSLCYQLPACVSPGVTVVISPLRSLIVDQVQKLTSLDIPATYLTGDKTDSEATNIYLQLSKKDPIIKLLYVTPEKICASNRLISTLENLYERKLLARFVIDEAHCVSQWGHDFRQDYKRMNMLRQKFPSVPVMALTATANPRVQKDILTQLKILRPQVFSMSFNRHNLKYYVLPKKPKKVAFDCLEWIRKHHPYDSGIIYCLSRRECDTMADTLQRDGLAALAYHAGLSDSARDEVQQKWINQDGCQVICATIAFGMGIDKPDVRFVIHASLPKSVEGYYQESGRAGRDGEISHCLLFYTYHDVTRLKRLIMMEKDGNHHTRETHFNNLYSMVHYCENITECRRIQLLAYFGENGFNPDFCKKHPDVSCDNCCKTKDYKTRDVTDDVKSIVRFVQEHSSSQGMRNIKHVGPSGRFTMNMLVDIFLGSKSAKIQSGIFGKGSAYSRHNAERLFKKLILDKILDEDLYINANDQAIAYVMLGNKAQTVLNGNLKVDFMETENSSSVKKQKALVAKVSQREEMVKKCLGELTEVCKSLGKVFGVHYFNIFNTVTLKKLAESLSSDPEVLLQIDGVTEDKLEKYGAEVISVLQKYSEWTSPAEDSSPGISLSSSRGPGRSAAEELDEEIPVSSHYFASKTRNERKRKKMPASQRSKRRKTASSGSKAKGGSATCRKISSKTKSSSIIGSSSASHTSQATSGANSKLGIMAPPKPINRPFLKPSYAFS

PSNG13 cells [3] = assay: WST-1 proliferation assay, PSNG13; format: cell-based, human; settings: PSNG13 (BLM−); 24–72 hours
BLM [4] = biological target: T1, BLM; assay: Fluorescence polarization assay of BLM binding to TAMRA-labeled oligonucleotide; settings: dilution series; no nucleotide, ADP or ATP
PSNG13 cells [5] = assay: γ-H2AX focus formation after mitomycin C, PSNG13; format: cell-based, human; settings: with or without MMC, p>0.05
E. coli UvrD helicase = E. coli UvrD helicase (Escherichia coli, UniProt P03018); assay: Gel-based DNA unwinding assay, UvrD; format: biochemical
Sequence of E. coli UvrD helicase (P03018 whole entry): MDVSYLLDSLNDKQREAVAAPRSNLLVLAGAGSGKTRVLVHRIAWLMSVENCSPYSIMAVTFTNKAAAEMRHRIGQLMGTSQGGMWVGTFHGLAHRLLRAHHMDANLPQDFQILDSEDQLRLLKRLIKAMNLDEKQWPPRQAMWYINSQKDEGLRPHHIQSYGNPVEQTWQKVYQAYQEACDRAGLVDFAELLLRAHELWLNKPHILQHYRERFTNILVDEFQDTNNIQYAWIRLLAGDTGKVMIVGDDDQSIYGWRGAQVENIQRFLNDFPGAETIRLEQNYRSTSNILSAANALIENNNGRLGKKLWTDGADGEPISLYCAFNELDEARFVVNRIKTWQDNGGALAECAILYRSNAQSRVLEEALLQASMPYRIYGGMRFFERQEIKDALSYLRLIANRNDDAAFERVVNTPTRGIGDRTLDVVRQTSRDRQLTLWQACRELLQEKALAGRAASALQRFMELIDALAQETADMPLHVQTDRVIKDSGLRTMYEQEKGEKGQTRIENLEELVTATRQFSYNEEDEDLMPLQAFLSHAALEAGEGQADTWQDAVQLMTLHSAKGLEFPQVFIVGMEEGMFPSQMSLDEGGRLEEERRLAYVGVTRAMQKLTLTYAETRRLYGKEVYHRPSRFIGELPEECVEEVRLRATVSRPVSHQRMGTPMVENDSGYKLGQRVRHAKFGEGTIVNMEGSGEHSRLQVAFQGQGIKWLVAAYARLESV

PSNF5 cells [6] = assay: WST-1 proliferation assay, PSNF5; format: cell-based, human; settings: PSNF5 (BLM+); 24–72 hours
RecQ1 = biological target: T2, RecQ1 (Homo sapiens, UniProt P46063); assay: Gel-based DNA unwinding assay, RECQ1; format: biochemical
T2 sequence (P46063 1-649): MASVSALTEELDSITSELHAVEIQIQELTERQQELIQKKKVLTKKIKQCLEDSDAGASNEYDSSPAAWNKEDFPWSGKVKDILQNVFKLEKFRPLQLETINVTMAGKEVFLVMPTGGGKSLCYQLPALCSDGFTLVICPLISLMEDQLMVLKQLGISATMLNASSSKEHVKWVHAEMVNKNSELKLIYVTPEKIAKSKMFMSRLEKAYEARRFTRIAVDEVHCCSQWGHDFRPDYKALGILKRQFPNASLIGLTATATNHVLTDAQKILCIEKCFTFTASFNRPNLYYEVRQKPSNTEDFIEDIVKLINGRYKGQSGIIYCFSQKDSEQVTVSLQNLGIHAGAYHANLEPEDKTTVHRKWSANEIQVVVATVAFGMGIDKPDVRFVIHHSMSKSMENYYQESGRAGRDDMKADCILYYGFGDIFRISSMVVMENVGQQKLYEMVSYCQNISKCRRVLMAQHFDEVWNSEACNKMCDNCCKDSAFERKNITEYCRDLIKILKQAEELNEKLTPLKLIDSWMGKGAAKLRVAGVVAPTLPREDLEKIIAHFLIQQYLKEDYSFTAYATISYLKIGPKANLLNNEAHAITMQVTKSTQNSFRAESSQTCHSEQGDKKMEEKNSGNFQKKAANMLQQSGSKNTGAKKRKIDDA

PSNF5 cells [7] = assay: Sister chromatid exchange; format: cell-based, human
RecQ5 = RecQ5 (Homo sapiens, UniProt O94762); assay: Gel-based DNA unwinding assay, RECQ5; format: biochemical
Sequence of RecQ5 (O94762 whole entry): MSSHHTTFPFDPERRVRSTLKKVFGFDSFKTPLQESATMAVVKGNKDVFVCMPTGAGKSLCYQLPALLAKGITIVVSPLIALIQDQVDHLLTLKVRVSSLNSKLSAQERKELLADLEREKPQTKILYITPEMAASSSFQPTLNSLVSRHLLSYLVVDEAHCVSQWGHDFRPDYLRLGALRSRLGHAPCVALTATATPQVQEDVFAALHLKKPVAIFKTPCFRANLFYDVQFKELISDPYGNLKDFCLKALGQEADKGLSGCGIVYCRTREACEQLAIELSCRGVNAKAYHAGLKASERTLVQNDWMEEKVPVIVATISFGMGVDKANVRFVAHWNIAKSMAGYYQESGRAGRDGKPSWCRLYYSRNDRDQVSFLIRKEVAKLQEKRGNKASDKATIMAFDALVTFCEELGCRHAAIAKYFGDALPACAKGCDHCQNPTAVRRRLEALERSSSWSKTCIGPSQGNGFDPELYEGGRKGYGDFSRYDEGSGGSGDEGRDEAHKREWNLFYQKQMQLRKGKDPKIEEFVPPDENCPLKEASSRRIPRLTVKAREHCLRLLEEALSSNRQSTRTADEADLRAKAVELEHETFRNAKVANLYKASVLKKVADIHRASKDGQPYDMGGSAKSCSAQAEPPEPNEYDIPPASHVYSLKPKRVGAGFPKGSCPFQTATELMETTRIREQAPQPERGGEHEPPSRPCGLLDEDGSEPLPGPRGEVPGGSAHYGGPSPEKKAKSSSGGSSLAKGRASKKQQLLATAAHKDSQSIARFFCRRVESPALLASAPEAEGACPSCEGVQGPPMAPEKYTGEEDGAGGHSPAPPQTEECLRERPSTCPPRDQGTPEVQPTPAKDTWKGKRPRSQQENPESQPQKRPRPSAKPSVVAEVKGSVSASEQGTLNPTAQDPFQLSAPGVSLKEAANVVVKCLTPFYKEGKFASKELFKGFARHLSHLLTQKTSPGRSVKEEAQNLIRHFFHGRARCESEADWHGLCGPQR

[8] = biological target: WRN^long (full length WRN) (Homo sapiens, UniProt Q14191); assay: Gel-based DNA unwinding assay, full length WRN; format: biochemical
Sequence of WRN^long (full length WRN) (Q14191 whole entry): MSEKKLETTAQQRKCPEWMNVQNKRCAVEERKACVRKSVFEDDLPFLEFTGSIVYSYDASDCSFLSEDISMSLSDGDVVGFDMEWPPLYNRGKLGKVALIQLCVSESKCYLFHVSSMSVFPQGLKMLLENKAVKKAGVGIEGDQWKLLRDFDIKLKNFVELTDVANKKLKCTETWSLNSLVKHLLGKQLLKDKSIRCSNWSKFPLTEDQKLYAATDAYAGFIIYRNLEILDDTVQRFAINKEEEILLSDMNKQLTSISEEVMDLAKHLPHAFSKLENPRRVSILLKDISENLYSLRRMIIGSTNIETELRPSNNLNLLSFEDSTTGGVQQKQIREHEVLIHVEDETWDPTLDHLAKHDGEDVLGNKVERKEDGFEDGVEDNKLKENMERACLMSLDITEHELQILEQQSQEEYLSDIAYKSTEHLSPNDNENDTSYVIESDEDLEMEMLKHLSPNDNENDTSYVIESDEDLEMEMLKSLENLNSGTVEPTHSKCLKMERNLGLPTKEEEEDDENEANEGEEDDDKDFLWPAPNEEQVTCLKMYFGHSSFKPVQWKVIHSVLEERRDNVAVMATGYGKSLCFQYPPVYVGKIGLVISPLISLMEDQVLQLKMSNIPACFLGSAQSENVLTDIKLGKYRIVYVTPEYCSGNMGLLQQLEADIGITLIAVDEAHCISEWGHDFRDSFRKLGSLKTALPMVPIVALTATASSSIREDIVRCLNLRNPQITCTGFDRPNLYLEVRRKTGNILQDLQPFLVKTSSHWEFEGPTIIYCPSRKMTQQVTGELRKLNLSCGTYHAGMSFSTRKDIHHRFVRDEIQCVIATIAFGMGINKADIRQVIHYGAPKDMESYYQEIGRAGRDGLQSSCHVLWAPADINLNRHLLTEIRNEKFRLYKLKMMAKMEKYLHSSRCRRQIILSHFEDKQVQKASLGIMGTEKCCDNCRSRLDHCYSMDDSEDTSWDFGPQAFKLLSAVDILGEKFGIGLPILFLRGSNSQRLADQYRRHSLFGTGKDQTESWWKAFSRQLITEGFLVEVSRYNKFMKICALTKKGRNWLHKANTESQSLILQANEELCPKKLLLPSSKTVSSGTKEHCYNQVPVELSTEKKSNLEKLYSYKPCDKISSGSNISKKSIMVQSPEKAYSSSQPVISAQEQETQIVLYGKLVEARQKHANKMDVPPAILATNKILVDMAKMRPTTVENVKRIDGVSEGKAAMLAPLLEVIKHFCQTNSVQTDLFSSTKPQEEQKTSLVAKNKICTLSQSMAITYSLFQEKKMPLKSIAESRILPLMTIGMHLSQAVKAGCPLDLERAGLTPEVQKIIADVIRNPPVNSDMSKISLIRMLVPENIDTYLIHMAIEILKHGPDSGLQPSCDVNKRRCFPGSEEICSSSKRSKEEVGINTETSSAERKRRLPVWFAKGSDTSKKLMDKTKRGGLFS

human cells = assay: Cell cycle checkpoint responses in cells; format: cell-based; settings: 50µM, 24 hours; data not shown
PSNF5 cells [9] = assay: γ-H2AX focus formation after mitomycin C, PSNF5; format: cell-based, human; settings: ML216 and MMC versus MMC alone, p<0.05
BLM [10] = biological target: T1, BLM; assay: Electrophoretic mobility shift assay; format: binding; settings: ssDNA or forked duplex; increasing concentrations
PSNG13 cells [11] = assay: Sister chromatid exchange; format: cell-based, human
How it was run: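 Stable transfectants of SV40-transformed Bloom syndrome fibroblast line GM08505 were used: PSNF5 (Flag-BLM) and PSNG13 (empty vector). Cells were left untreated or exposed to test compound, with exposures in the 24–72 hr range. Sister chromatid exchanges were scored as frequency per chromosome and number per chromosome.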

WRN^+ and WRN^− cells [12] = assay: Aphidicolin sensitization of WRN+ and WRN− fibroblasts; format: cell-based, human
WRN^+ and WRN^− cells [13] = assay: Proliferation of WRN+ and WRN− fibroblasts; format: cell-based, human
PSNG13 cells [14] = assay: Clonogenic survival, sensitization to aphidicolin, PSNG13; format: cell-based, human
How it was run: as §1

BLM [15] = biological target: T1, BLM; assay: ssDNA-dependent ATPase activity of BLM; format: biochemical
BLM^full-length = BLM^full-length (Homo sapiens, UniProt P54132); assay: Gel-based DNA unwinding assay, forked duplex, full-length BLM; format: biochemical
Sequence of BLM^full-length (P54132 whole entry): as the sequence (P54132 whole entry) above

BLM [16] = biological target: T1, BLM; assay: Traditional helicase assay, radiolabeled forked duplex, PAGE; format: biochemical
How it was run: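 Substrate was gel-purified and dialysed, and its concentration was set by scintillation counting. Reactions held at most 1% DMSO. Unwinding to ssDNA was resolved by PAGE and expressed as percent unwinding against untreated (0%) and heat-denatured (100%) controls. IC50 came from nonlinear regression.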

BLM^636–1298 = BLM^636–1298 (Homo sapiens, UniProt P54132); assay: Fluorescence-quenching qHTS assay of BLM DNA unwinding; format: biochemical
How it was run: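 Quenched-fluorescence unwinding screen used bacterially expressed truncated BLM (residues 636–1298). The forked duplex substrate carries tetramethylrhodamine at the 3' end of one strand and Black Hole Quencher-2 at the 5' end of the complement. ATP-dependent unwinding raises fluorescence. Inhibition is the signal loss relative to DMSO-only controls, run as dose-response (qHTS).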

SMILES: O=C(Nc1ccc(F)c(C(F)(F)F)c1)Nc1nnc(-c2ccncc2)s1 [ML216]
sensitivity to aphidicolin (PSNF5 cells [1]): increased the sensitivity | IC50 (WRN^short (WRN^500–946)): 12.6 µM | inhibition of BLM's G-quadruplex disrupting activity (BLM [2]): only very modest inhibition | inhibition of disruption of the D-loop substrate (BLM [2]; 50 µM): only at high concentrations | inhibition of disruption of the Holliday junction substrate (BLM [2]; 50 µM): only at high concentrations | effect on cell proliferation (PSNG13 cells [3]): not of PSNG13 cells | effect on DNA binding by BLM (fluorescence polarization) (BLM [4]): inhibits the ability of BLM to bind DNA | γ-H2AX focus formation (PSNG13 cells [5]): no significant effect | IC50 (E. coli UvrD helicase): > 50 µM | inhibition of helicase activity (E. coli UvrD helicase; at 50 µM): only very modest inhibition | effect on cell proliferation (PSNF5 cells [6]): inhibitor of the proliferation of PSNF5 cells | IC50 (RecQ1): > 50 µM | inhibition of helicase activity (RecQ1; at 50 µM): only very modest inhibition | frequency of sister chromatid exchanges (SCEs) (PSNF5 cells [7]): statistically significant increase | frequency of SCEs, short exposure (PSNF5 cells [7]; present only during the last 8 hours): statistically significant increase in the frequency of SCEs | IC50 (RecQ5): > 50 µM | inhibition of helicase activity (RecQ5; at 50 µM): only very modest inhibition | sensitivity of full length WRN versus WRN^500–946 (based on IC50 values) [8]: 2.5 fold | cell cycle arrest in G1/S or G2/M (human cells): did not cause cell cycle arrest | phosphorylation of ATM or ATR targets, including CHK1 and CHK2 (human cells): did not appear to cause phosphorylation | γ-H2AX focus formation (PSNF5 cells [9]): statistically significant reduction | effect on DNA binding by BLM (EMSA) (BLM [10]): displacement of either ssDNA or forked duplex DNA from a complex with BLM | frequency of sister chromatid exchanges (SCEs) (PSNG13 cells [11]): not in PSNG13 cells | sensitization to aphidicolin, WRN^+ versus WRN^− cells (WRN^+ and WRN^− cells [12]): similarly sensitized both cell types | inhibition of proliferation, WRN^+ versus WRN^− cells (WRN^+ and WRN^− cells [13]): equally well | sensitivity to aphidicolin (PSNG13 cells [14]): no sensitizing effect | mode of inhibition of ATPase activity with respect to ATP (BLM [15]): non-competitive | sensitivity of BLM versus WRN (based on IC50 values) (BLM^full-length): 1.7 fold

activity in radioactivity-based helicase assay (BLM [16]): showed activity | activity in fluorescence-based screening assay (BLM^636–1298): showed activity
SMILES: O=C(Nc1ccc(Cl)c(Cl)c1)Nc1nnc(-c2ccncc2)s1 [MLS000559245]
